In ChEMBL document CHEMBL4406880, “Design, synthesis, and bioactivity of dihydropyrimidine derivatives as kinesin spindle protein inhibitors” (Bioorg Med Chem, 2019):

Assays:
Type in all cases: functional
Malme-3M = test: Growth inhibition of human MALME-3M cells incubated for 48 hrs by sulforhodamine B assay
In short: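 NCI-60 five-dose SRB assay in RPMI 1640 with 5% FBS, 37 °C, 5% CO2. Compound given at five tenfold dilutions, 0.01–100 µM, for 48 h. Adherent cells fixed with TCA, suspension cells with 16% final TCA. Bound SRB read at 515 nm and growth calculated against time-zero and untreated controls. GI50 taken from dose–response curves as the concentration giving a 50% decrease in net cell growth.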

SK-MEL-2 [1] = test: Growth inhibition of human SK-MEL-2 cells incubated for 48 hrs by sulforhodamine B assay; conditions: SK-MEL-2, 48 h
In short: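 NCI-60 five-dose SRB assay. Cells were exposed for 48 h to tenfold dilutions of 0.01, 0.1, 1, 10 and 100 µM, in RPMI 1640 with 5% FBS. Plates fixed with TCA at the time of drug addition served as the time-zero reference. GI50 is the concentration giving a 50% reduction in net growth. TGI is total growth inhibition. LC50 is a net 50% loss of the initial cells.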

786-0 = test: Growth inhibition of human 786-0 cells incubated for 48 hrs by sulforhodamine B assay; conditions: 786-0, 48 h
In short: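 NCI-60 five-dose mode: five tenfold dilutions (0.01, 0.1, 1, 10, 100 µM) are applied for 48 h to cells in RPMI 1640 with 5% FBS at 37 °C. Endpoint is TCA fixation with sulforhodamine B read at 515 nm. % growth comes from the 0 h and control absorbances. GI50 is the concentration giving a 50% reduction in net cell growth.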

SF-539 = test: Growth inhibition of human SF539 cells assessed as cell viability at 100 uM incubated for 48 hrs by sulforhodamine B assay; conditions: SF-539, 48 h, read-out: Activity
HT-29 [2] = test: Growth inhibition of human HT-29 cells assessed as cell viability at 100 uM incubated for 48 hrs by sulforhodamine B assay; conditions: HT-29, 48 h, read-out: Activity
HOP-62 = test: Growth inhibition of human HOP62 cells assessed as cell viability at 100 uM incubated for 48 hrs by sulforhodamine B assay; conditions: HOP-62, 48 h, read-out: Activity
PC-3 = test: Growth inhibition of human PC3 cells assessed as cell viability at 1 uM incubated for 48 hrs by sulforhodamine B assay; conditions: PC-3, 48 h, read-out: Activity
OVCAR-5 = test: Growth inhibition of human OVCAR5 cells assessed as cell viability at 1 uM incubated for 48 hrs by sulforhodamine B assay; conditions: OVCAR-5, 48 h, read-out: Activity
SK-MEL-28 = test: Growth inhibition of human SK-MEL-28 cells assessed as cell viability at 1 uM incubated for 48 hrs by sulforhodamine B assay; conditions: SK-MEL-28, 48 h, read-out: Activity
SNB-75 = test: Growth inhibition of human SNB75 cells assessed as cell viability at 1 uM incubated for 48 hrs by sulforhodamine B assay; conditions: SNB-75, 48 h, read-out: Activity
NCI-H460 = test: Growth inhibition of human NCI-H460 cells assessed as cell viability at 1 uM incubated for 48 hrs by sulforhodamine B assay; conditions: NCI-H460, 48 h, read-out: Activity
HL-60(TB) = test: Growth inhibition of human HL-60(TB) cells assessed as cell viability at 1 uM incubated for 48 hrs by sulforhodamine B assay; conditions: HL-60, 48 h, read-out: Activity
In short: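 NCI-60 five-dose assay, SRB end-point, same culture conditions. Compound is tested at tenfold dilutions of 0.01, 0.1, 1, 10 and 100 µM for 48 h at 37 °C, with DMSO/PBS vehicle controls. Percentage growth at each concentration is taken against untreated cells and a time-zero plate. GI50 is 50% net growth decrease, TGI is total growth inhibition, and LC50 is 50% loss of initial cells.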

CCRF-CEM = test: Growth inhibition of human CCRF-CEM cells assessed as cell viability at 1 uM incubated for 48 hrs by sulforhodamine B assay; conditions: read-out: Activity
M14 = test: Growth inhibition of human M14 cells assessed as cell viability at 0.1 uM incubated for 48 hrs by sulforhodamine B assay; conditions: M14, 48 h, read-out: Activity
HT-29 [3] = test: Growth inhibition of human HT-29 cells assessed as cell viability at 0.1 uM incubated for 48 hrs by sulforhodamine B assay; conditions: HT-29, 48 h, read-out: Activity
HCT-116 [4] = test: Growth inhibition of human HCT116 cells assessed as cell viability at 0.1 uM incubated for 48 hrs by sulforhodamine B assay; conditions: HCT-116, 48 h, read-out: Activity
SR = test: Growth inhibition of human SR cells assessed as cell viability at 0.1 uM incubated for 48 hrs by sulforhodamine B assay; conditions: read-out: Activity
SK-OV-3 = test: Growth inhibition of human SKOV3 cells assessed as cell viability at 0.001 uM incubated for 48 hrs by sulforhodamine B assay relative to control; conditions: SK-OV-3, 48 h, read-out: Activity
OVCAR-8 = test: Growth inhibition of human OVCAR8 cells assessed as cell viability at 0.001 uM incubated for 48 hrs by sulforhodamine B assay relative to control; conditions: OVCAR-8, 48 h, read-out: Activity
SK-MEL-2 [5] = test: Growth inhibition of human SK-MEL-2 cells assessed as cell viability at 0.001 uM incubated for 48 hrs by sulforhodamine B assay relative to control; conditions: SK-MEL-2, 48 h, read-out: Activity
SW-620 = test: Growth inhibition of human SW620 cells assessed as cell viability at 0.001 uM incubated for 48 hrs by sulforhodamine B assay relative to control; conditions: SW-620, 48 h, read-out: Activity
HCT-116 [6] = test: Growth inhibition of human HCT116 cells assessed as cell viability at 0.001 uM incubated for 48 hrs by sulforhodamine B assay relative to control; conditions: HCT-116, 48 h, read-out: Activity
NCI-H23 = test: Growth inhibition of human NCI-H23 cells assessed as cell viability at 0.001 uM incubated for 48 hrs by sulforhodamine B assay relative to control; conditions: NCI-H23, 48 h, read-out: Activity
A549 = test: Growth inhibition of human A549/ATCC cells assessed as cell viability at 0.001 uM incubated for 48 hrs by sulforhodamine B assay relative to control; conditions: A549, 48 h, read-out: Activity
NCI/ADR-RES = test: Growth inhibition of human NCI/ADR-RES cells assessed as cell viability at 100 uM incubated for 48 hrs by sulforhodamine B assay; conditions: read-out: Activity

Q: With `CC1=C(C(=O)OCc2ccccc2)C(c2ccc3c(c2)OCO3)n2c(nc3ccccc32)N1` (racemic) as the compound, how does the GI50 (Malme-3M; read-out: GI50) read?
A: Its GI50 is 0.44 µM.

Q: And the LC50 (Malme-3M; read-out: LC50)?
A: The LC50 was greater than 100 µM.

Q: And the TGI (Malme-3M; read-out: TGI)?
A: Its TGI is greater than 100 µM.

Q: And the GI50 (Malme-3M; read-out: pGI50 (converted))?
A: The GI50 was 0.437 µM.

Q: And the LC50 (Malme-3M; read-out: pLC50 (converted))?
A: Its LC50 is greater than 100 µM.

Q: And the TGI (Malme-3M; read-out: pTGI)?
A: The TGI was greater than 100 µM.

Q: What about the GI50 (SK-MEL-2 [1]; read-out: GI50) of the same compound?
A: The GI50 was 1.29 µM.

Q: And the LC50 (SK-MEL-2 [1]; read-out: LC50)?
A: The LC50 was greater than 100 µM.

Q: What about the TGI (SK-MEL-2 [1]; read-out: TGI) of the same compound?
A: The TGI was greater than 100 µM.

Q: And the GI50 (SK-MEL-2 [1]; read-out: pGI50 (converted))?
A: Its GI50 is 1.29 µM.

Q: What about the LC50 (SK-MEL-2 [1]; read-out: pLC50 (converted)) of the same compound?
A: Its LC50 is greater than 100 µM.

Q: And the TGI (SK-MEL-2 [1]; read-out: pTGI)?
A: The TGI was greater than 100 µM.

Q: And the GI50 (786-0; read-out: GI50)?
A: The GI50 was 0.47 µM.

Q: What about the CC50 (786-0; read-out: LC50 (the source's name)) of the same compound?
A: Its CC50 is greater than 100 µM.

Q: And the TGI (786-0; read-out: TGI)?
A: The TGI was greater than 100 µM.

Q: What about the GI50 (786-0; read-out: pGI50 (converted)) of the same compound?
A: The GI50 was 0.468 µM.

Q: What about the CC50 (786-0; read-out: pLC50 (the source's name) (converted)) of the same compound?
A: Its CC50 is greater than 100 µM.

Q: What about the TGI (786-0; read-out: pTGI) of the same compound?
A: The TGI was greater than 100 µM.

Q: And the viability at 100 µM (SF-539)?
A: Its viability at 100 µM is 13%.

Q: What about the viability at 100 µM (HT-29 [2]) of the same compound?
A: The viability at 100 µM was 5%.

Q: What about the viability at 100 µM (HOP-62) of the same compound?
A: The viability at 100 µM was 31%.

Q: And the viability at 1 µM (PC-3)?
A: Its viability at 1 µM is 35%.

Q: What about the viability at 1 µM (OVCAR-5) of the same compound?
A: Its viability at 1 µM is 52%.

Q: What about the viability at 1 µM (SK-MEL-28) of the same compound?
A: The viability at 1 µM was 63%.

Q: And the viability at 1 µM (SNB-75)?
A: The viability at 1 µM was -8%.

Q: And the viability at 1 µM (NCI-H460)?
A: Its viability at 1 µM is 10%.

Q: And the viability at 1 µM (HL-60(TB))?
A: Its viability at 1 µM is 8%.

Q: What about the viability at 1 µM (CCRF-CEM) of the same compound?
A: Its viability at 1 µM is 19%.

Q: What about the viability at 0.1 µM (M14) of the same compound?
A: The viability at 0.1 µM was 90%.

Q: What about the viability at 0.1 µM (HT-29 [3]) of the same compound?
A: The viability at 0.1 µM was 99%.

Q: And the viability at 0.1 µM (HCT-116 [4])?
A: The viability at 0.1 µM was 100%.

Q: What about the viability at 0.1 µM (SR) of the same compound?
A: Its viability at 0.1 µM is 75%.

Q: What about the viability at 0.001 µM (SK-OV-3) of the same compound?
A: The viability at 0.001 µM was 99%.

Q: And the viability at 0.001 µM (OVCAR-8)?
A: The viability at 0.001 µM was 95%.

Q: What about the viability at 0.001 µM (SK-MEL-2 [5]) of the same compound?
A: Its viability at 0.001 µM is 97%.

Q: And the viability at 0.001 µM (SW-620)?
A: Its viability at 0.001 µM is 98%.

Q: What about the viability at 0.001 µM (HCT-116 [6]) of the same compound?
A: Its viability at 0.001 µM is 96%.

Q: And the viability at 0.001 µM (NCI-H23)?
A: Its viability at 0.001 µM is 93%.

Q: And the viability at 0.001 µM (A549)?
A: The viability at 0.001 µM was 95%.

Q: And the viability at 100 µM (NCI/ADR-RES)?
A: The viability at 100 µM was 14%.
